IDH1 R132H inh: inhibitors of human IDH1 R132H; inhibition, % at 10 µM; hit rate 0.18% among 70,000; O75874; IDH1 R132H reductase, diaphorase/resazurin fluorescence, 60 min; in the data active = inhibition above about 34%
Tcruzi prolif: inhibitors of T. cruzi proliferation; T. cruzi beta-gal in NIH3T3, GalScreen luminescence, 90 h; inhibition, % at 8.34 µM; hit rate 5.9% among 77,000; AID 624255;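 active = mean inhibition above about 93%, with at least 55% of replicates each passing it, limit read from the data, passing the limit was not always enough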
GASC1 inh: inhibitors of human demethylase GASC-1 KDM4C; GST-KDM4C 2-372, H3K9me3 peptide, LANCE TR-FRET; inhibition, % at 12.5 µM; hit rate 0.15% among 96,000;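 active = mean replicate inhibition above about 25%, with at least 55% of replicates also reaching it, limit read from the data, passing the limit was not always enough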
Target sequence (Q9H3R0 2-372 limits assumed): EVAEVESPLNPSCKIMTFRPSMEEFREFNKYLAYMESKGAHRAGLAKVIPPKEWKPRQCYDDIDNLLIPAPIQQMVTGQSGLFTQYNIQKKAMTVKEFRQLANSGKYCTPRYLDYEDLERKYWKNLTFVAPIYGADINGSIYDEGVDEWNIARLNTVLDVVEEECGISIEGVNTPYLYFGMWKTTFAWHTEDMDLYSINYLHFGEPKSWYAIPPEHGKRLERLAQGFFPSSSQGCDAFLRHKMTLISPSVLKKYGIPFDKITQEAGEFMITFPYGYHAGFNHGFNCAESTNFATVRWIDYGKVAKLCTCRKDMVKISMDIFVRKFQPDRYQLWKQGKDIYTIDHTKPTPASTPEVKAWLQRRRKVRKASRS
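Material: GST-tagged GASC-1 (JMJD2C) catalytic fragment, aa 2-372 / Quantity: enzyme final amount 10 nM / Medium: HEPES buffer, pH 7.5, plus ascorbate / Doses: one test concentration per compound / Incubation: 30 min reaction, 60 min detection, RT / Measured by: LANCE TR-FRET / Read-out: inhibition from TR-FRET ratio decrease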
Pf Dd2 inh: P. falciparum Dd2 growth inhibition; SYBR Green, 72 h; hits give low values; activity change, % at 10 µM; hit rate 2.3% among 94,000; AID 1159554; in the data active = activity change below about -80%
A number is an active result; n = inactive; x = not tested or not shown; ! = not active in a repeat. Compounds with a hit are over-represented: about 5.8% of the library has one in this group of screens.

SMILES | IDH1 R132H inh | Tcruzi prolif | GASC1 inh | Pf Dd2 inh
CC(C)CC#Cc1cnc2c(c1)C(=O)N([C@@H](C)CO)C[C@H](C)[C@@H](CN(C)Cc1ccc3c(c1)OCO3)O2 | n | n | n | n
COc1ccc(C#Cc2cnc3c(c2)C(=O)N([C@H](C)CO)C[C@H](C)[C@H](CN(C)S(=O)(=O)c2ccc(C)cc2)O3)cc1OC | n | n | n | -85.2
COc1cccc(-c2nn(C)c3sc(C(=O)N4CCCCCC4)cc23)c1 | n | x | x | x
C[C@@H]1CN([C@H](C)CO)C(=O)c2cc(NC(=O)Nc3cccc4ccccc34)ccc2O[C@@H](C)CCCCO[C@@H]1CN(C)S(=O)(=O)c1ccc(F)cc1 | x | n | n | -87
C[C@@H]1CN([C@H](C)CO)S(=O)(=O)c2ccc(Br)cc2O[C@H]1CN(C)Cc1ccncc1 | 42.0 | n | n | n
CCC(=O)N1CCC2(CC1)CN(Cc1cc(F)ccc1F)[C@@H](CO)c1[nH]c3cc(OC)ccc3c12 | x | x | n | -90
COc1ccc(C#Cc2ccc3c(c2)O[C@@H](CN(C)C(=O)Nc2cccc(OC)c2)[C@@H](C)CN([C@H](C)CO)S3(=O)=O)cc1 | x | n | n | -89
C(=C\c1ccc(C2[C@@H]3CN(Cc4nccs4)C[C@H]2N3)cc1)/c1ccccc1 (stereo not given in full) | x | x | n | -88!
O=C(CCN1CCCCC1)NCC[C@H]1CC[C@H](NC(=O)Cc2cccnc2)[C@@H](CO)O1 | n | n | n | n
CCN(CC)CCNc1ncnc2scc(-c3ccc(F)cc3)c12 | n | x | x | x
O=C(C[C@@H]1CC[C@@H]2[C@H](COC[C@@H](O)CN2Cc2ccccc2F)O1)NCc1ccccc1F | x | n | n | n
O=C(CSc1nnnn1-c1ccccc1F)Nc1ccc(Br)cc1 | n | x | x | x
O=C(CSc1nc(-c2ccccc2)c(-c2ccccc2)[nH]1)Nc1ccccc1F | n | x | x | x
COc1ccccc1C#Cc1ccc([C@@H]2[C@H](CO)N3CCCCN(S(C)(=O)=O)C[C@@H]23)cc1 | x | n | n | n
COc1ccc2c3c([nH]c2c1)[C@H](CO)N(CC1CC1)CC31CN(C(=O)c2ccccc2)C1 | x | x | n | -83
CCCC#Cc1cnc2c(c1)C(=O)N([C@@H](C)CO)C[C@H](C)[C@@H](CN(C)C(=O)Cc1ccncc1)O2 | 50.6 | n | n | n
CC(C)CC#Cc1ccc([C@H]2[C@@H](CO)N3C(=O)CN(C(=O)Cc4ccccc4)C[C@H]23)cc1 | x | x | n | -85
Cc1cccnc1NC(=S)Nc1ccc(S(N)(=O)=O)cc1 | n | x | x | x
C[C@@H]1CN([C@H](C)CO)C(=O)c2cc(NC(=O)Cc3ccccc3)ccc2O[C@@H](C)CCCCO[C@@H]1CN(C)Cc1ccc(Cl)c(Cl)c1 | x | n | n | n
CCc1nc(SCC(=O)Nc2c(C)cc(C)cc2[N+](=O)[O-])n[nH]1 | n | x | x | x
COc1ccc2c3c(n(C)c2c1)[C@H](CO)NCC31CCN(Cc2ccc(-c3ccccn3)cc2)CC1 | x | x | n | -88.2
C[C@@H]1CN([C@@H](C)CO)C(=O)c2cccc(NC(=O)CCCCCC(=O)Nc3ccccc3N)c2O[C@H]1CN(C)C | n | x | n | n
CCCC#Cc1ccc2c(c1)O[C@@H](CN(C)S(C)(=O)=O)[C@@H](C)CN([C@H](C)CO)S2(=O)=O | n | n | 41.2 | n
CS(=O)(=O)N(CC(=O)NC1CCCCC1)c1cc(Cl)c(Cl)cc1Cl | n | x | x | x
C(=C\c1ccc(C2[C@@H]3CN(Cc4ccccn4)C[C@H]2N3)cc1)/c1ccccc1 (stereo not given in full) | x | x | n | n
SMILES | IDH1 R132H inh | Tcruzi prolif | GASC1 inh | Pf Dd2 inh
Cn1c(SCC(=O)Nc2ccc(Cl)c(Cl)c2)nnc1-c1ccc(Cl)c(Cl)c1 | n | x | x | x
O=C(NCC[C@H]1CC[C@H](NS(=O)(=O)c2cccc(F)c2)[C@H](CO)O1)C1CCCC1 | n | x | n | n
Cc1ccc(S(=O)(=O)N(C)C[C@@H]2OCCCC[C@H](C)Oc3ccc(NC(=O)C4CCCCC4)cc3C(=O)N([C@@H](C)CO)C[C@H]2C)cc1 | x | n | n | -85
COc1ccc2c3c(n(C)c2c1)[C@@H](CO)N(C(=O)c1ccccc1)CC31CCN(C(=O)c2ccccc2)CC1 | x | x | n | -87
CCCc1cn(CC[C@@H]2CC[C@@H](NS(=O)(=O)c3ccc(-c4ccccc4)cc3)[C@@H](CO)O2)nn1 | n | n | n | -91
COC(=O)CCCCCCC(=O)N/N=C/c1cc(O)ccc1O | 52.8 | x | x | x
COc1ccc(-c2ccccc2[C@H]2[C@@H](C#N)N(C(=O)NC(C)C)[C@H]2CO)cc1 | x | x | n | -87
C[C@H]1CN([C@@H](C)CO)C(=O)c2cc(C3=CCCCC3)cnc2O[C@@H]1CN(C)Cc1cccc(F)c1 | n | n | n | n
O=[N+]([O-])c1ccccc1-c1ccc(-c2nn3c(-c4ccccc4)nnc3s2)o1 | n | x | x | x
Cc1ccc(S(=O)(=O)N(C)C[C@@H]2OCCCC[C@@H](C)Oc3ccc(NC(=O)Nc4ccc5c(c4)OCO5)cc3C(=O)N([C@@H](C)CO)C[C@@H]2C)cc1 | x | x | n | -83
COc1ccc2c3c([nH]c2c1)[C@H](CO)N(Cc1cccc(F)c1)CC31CCN(C(C)=O)CC1 | x | x | n | -83
O=C(CCCCC(=O)N/N=C/c1cc(O)ccc1O)NO | 87.5 | x | x | x
CN1c2ccc(C#Cc3cccc(F)c3)cc2[C@H]2[C@H](CCN2S(=O)(=O)c2ccccc2F)[C@@H]1CO | x | n | n | n
CCS(=O)(=O)N1CCC2(CC1)CN(S(=O)(=O)c1ccccc1)[C@@H](CO)c1c2c2ccc(OC)cc2n1C | x | x | n | -84
Cn1c(SCC(=O)N2CCc3ccccc32)nnc1-c1ccc(NC(=O)c2ccc(F)cc2)cc1 | n | x | x | x
COc1ccccc1C#Cc1ccc2c(c1)[C@@H]1NCC[C@@H]1[C@H](CO)N2 | x | x | n | -90.2
O=C(Nc1ccc(C(F)(F)F)cc1)N1C[C@@H]2N[C@H](C1)C2c1ccc(-c2cccc(F)c2)cc1 (stereo not given in full) | x | x | n | -83.5!
C[C@@H]1CN([C@H](C)CO)C(=O)c2ccccc2-c2ccccc2CO[C@@H]1CN(C)Cc1ccc(C(F)(F)F)cc1 | x | x | n | -87
COc1ccc(S(=O)(=O)N(C)C[C@@H]2OCCCC[C@@H](C)Oc3ccc(NC(=O)Nc4ccc5c(c4)OCO5)cc3C(=O)N([C@@H](C)CO)C[C@@H]2C)cc1 | x | n | n | -88
CC1CCc2c(sc3ncnc(NCCc4nc5ccccc5[nH]4)c23)C1 (stereo not given) | n | x | x | x

Bioassay records: PubChem, Broad Institute
